Screening results: PubChem, Broad Institute
Only some compounds are listed: those with a hit (about 2.2% of all), similar ones and a draw of the others.
FN deposit inh: fibronectin deposition inhibition. inhibition, % at 12.6 µM. AH1F fibroblasts, Alexa488-fibronectin deposition fluorescence, overnight. 350,000 tested, 0.086% active;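 active = mean inhibition across replicates of 30% or more, regardless of how many single replicates reach that level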;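 also: positive control wells lacked labelled fibronectin entirely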
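Assay system: AH1F fibroblasts / Quantity: 10000 cells per well / Medium: DMEM plus 2% serum, read in PBS / Reagent: labelled fibronectin 24 nM / Dosing: single dose, pinned / Times: 1 h cell attachment, overnight exposure to compound and label / Signal: fluorescence, ex 485 nm, em 525 nm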
SIRT5 block: sirtuin-5 (human) deacylase inhibition; Q9NXA8; Purified SirT5, succinyl-peptide AMC, trypsin-coupled fluorescence; inhibition, % at 15 µM; 330,000 tested, 1.1% active; in the data active = inhibition above about 15%
Target sequence (Q9NXA8 whole entry, looked up): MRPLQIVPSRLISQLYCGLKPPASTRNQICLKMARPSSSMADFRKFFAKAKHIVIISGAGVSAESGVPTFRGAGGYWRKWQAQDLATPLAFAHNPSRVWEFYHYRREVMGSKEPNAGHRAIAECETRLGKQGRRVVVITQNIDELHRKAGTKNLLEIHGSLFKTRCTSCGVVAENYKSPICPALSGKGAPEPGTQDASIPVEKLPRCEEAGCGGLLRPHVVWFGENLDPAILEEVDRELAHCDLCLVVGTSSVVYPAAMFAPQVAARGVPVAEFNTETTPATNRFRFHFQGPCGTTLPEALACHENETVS
PGC1a acetyl inh: PGC1a acetylation modulation, inhibitor mode; AID 651687; inhibition, % at 15.6 µM; 350,000 tested, 0.17% active; U2OS PGC1a acetylation, AlphaScreen anti-acetyl-lysine; with virally co-expressed GCN5 acetyltransferase;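 active = every replicate shows inhibition of at least 40%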;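 also: 0% = neutral control wells and 100% = positive control wells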
ERAP1 inh: ERAP1 (human) enzyme inhibition; inhibition, % at 10.7 µM; recombinant ERAP1, Leu-AMC fluorescence, 60 min; Q9NZ08; 340,000 tested, 0.15% active;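 active = mean replicate inhibition of at least 30%, or all replicates individually reaching that 30% level; inactive = mean below 30% and not every replicate reaching it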;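 also: 0% = neutral control wells and 100% = L-leucinethiol positive control wells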
FGF22 binding: binders of recombinant human FGF22 by thermal shift; Q9HCT0; SYPRO orange fluorescence; percent of sucrose octasulfate shift, DMSO zero; activity (Tm shift, normalised), % at 9.99 µM; 340,000 tested, 1.5% active;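 active = mean Tm shift, scaled 0 neutral to 100 positive control, at about 1.3% or above, every replicate too, limit read from the data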
Target sequence (Q9HCT0 whole entry, looked up): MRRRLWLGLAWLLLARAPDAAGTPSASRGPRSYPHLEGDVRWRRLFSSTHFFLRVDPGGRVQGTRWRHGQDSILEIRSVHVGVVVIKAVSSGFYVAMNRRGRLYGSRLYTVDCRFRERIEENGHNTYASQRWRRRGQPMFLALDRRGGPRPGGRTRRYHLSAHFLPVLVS
Starred values were filed as active, the others as inactive.

`Cc1ccc(S(=O)(=O)Nc2ccc3c(c2)C(=O)N([C@H](C)CO)C[C@H](C)[C@H](CN(C)S(=O)(=O)c2ccc(Cl)cc2)OCCCC[C@@H](C)O3)cc1` gave FN deposit inh -11, PGC1a acetyl inh -3 and FGF22 binding 0.
For C[C@@H]1CN([C@@H](C)CO)C(=O)c2cc(NC(=O)Nc3ccc4c(c3)OCO4)ccc2O[C@@H]1CN(C)Cc1ccc(C(F)(F)F)cc1 the results were SIRT5 block 17*, PGC1a acetyl inh 13, ERAP1 inh 0 and FGF22 binding 0.
`C[C@H](CO)N1C[C@H](C)[C@H](CN(C)Cc2ccc(C(=O)O)cc2)OCCCC[C@H](C)Oc2ccc(NC(=O)c3ccccc3)cc2C1=O` gave FN deposit inh -7, SIRT5 block -3, PGC1a acetyl inh 11, ERAP1 inh 3 and FGF22 binding 0.
For Cc1noc(/C=C/N(C)C)c1S(=O)(=O)N1CCCC(C(=O)NC2CCCCC2)C1 (stereo not given) the results were FN deposit inh 5, SIRT5 block 4, PGC1a acetyl inh -13, ERAP1 inh 0 and FGF22 binding 0.
For c1ccc(CSc2ccc(-c3cccs3)nn2)nc1 the results were SIRT5 block 2, ERAP1 inh 1 and FGF22 binding 44*.
COC(=O)[C@H]1COC(c2ccc(OCCCO)cc2)=N1 was read as SIRT5 block -1, PGC1a acetyl inh -2, ERAP1 inh 2 and FGF22 binding 0.
Cc1nnc(-c2ccc(Cl)cc2)nc1NCCN(C)C was read as FN deposit inh -8, SIRT5 block 18*, ERAP1 inh 0 and FGF22 binding 0.
Screening CC(C)NC(=O)N[C@@H]1CC[C@H](CCNC(=O)C2CCOCC2)O[C@H]1CO returned FN deposit inh 13, SIRT5 block -1, PGC1a acetyl inh -12, ERAP1 inh 2 and FGF22 binding 0.
Screening Cc1ccc(CS(=O)Cc2ccc(C(=O)NC3CCCC(C)C3C)o2)cc1 (stereo not given) returned FN deposit inh 30*, SIRT5 block 2, PGC1a acetyl inh 14, ERAP1 inh -1 and FGF22 binding 0.
Screening CCC1=[N+](C)c2cccc3cccc(c23)N1C returned SIRT5 block 2, PGC1a acetyl inh -9, ERAP1 inh 36* and FGF22 binding 0.
For COc1ccc2c3c(n(C)c2c1)[C@@H](CO)NCC31CCN(C(=O)c2ccccc2)CC1 the results were FN deposit inh 2, PGC1a acetyl inh 4 and FGF22 binding 0.
`Cc1nc2c(=O)[nH]c(=S)[nH]c2[nH]c1=O` gave FN deposit inh 10, SIRT5 block 41*, PGC1a acetyl inh 1, ERAP1 inh 3 and FGF22 binding 0.
For COc1ccc(C=C2NC(=O)NC2=O)cc1O the results were FN deposit inh -2, PGC1a acetyl inh 4, ERAP1 inh 1 and FGF22 binding 0.
For CCOc1cc(/C=N/NC(=O)c2cccnc2)ccc1OCC(N)=O the results were FN deposit inh -4, SIRT5 block 1, ERAP1 inh 3 and FGF22 binding 0.
O=C1CC(=Nc2ccc([N+](=O)[O-])cc2)NN1c1c(Cl)cc(Cl)cc1Cl was read as FN deposit inh 3, SIRT5 block 17*, ERAP1 inh 0 and FGF22 binding 0.
`COc1ccc(C(=O)NC(C)Cc2c[nH]c3ccccc23)cc1` (stereo not given) gave FN deposit inh 5, PGC1a acetyl inh 3, ERAP1 inh 3 and FGF22 binding 43*.
`C[C@H]1CN([C@@H](C)CO)C(=O)Cc2cc(NC(=O)NC3CCCCC3)ccc2O[C@H]1CN(C)Cc1ccc(C(=O)O)cc1` gave SIRT5 block 1, PGC1a acetyl inh 1, ERAP1 inh 2 and FGF22 binding 0.
Screening O=C(C[C@@H]1CC[C@@H]2[C@H](COC[C@H](O)CN2C(=O)c2ccncc2)O1)Nc1ccc(-c2ccccc2)cc1 returned FN deposit inh 6, SIRT5 block 1, PGC1a acetyl inh -10, ERAP1 inh 3 and FGF22 binding -1.
For Cc1cc(/C=C2\SC(=O)NC2=O)c(C)n1-c1ccc(N2CCOCC2)cc1 the results were FN deposit inh 13, SIRT5 block -2, PGC1a acetyl inh 2, ERAP1 inh 67* and FGF22 binding 0.
Screening O=C(OC1CCOC1=O)c1cc(Cl)ccc1[N+](=O)[O-] (stereo not given) returned FN deposit inh -2, SIRT5 block 98*, PGC1a acetyl inh 0, ERAP1 inh 2 and FGF22 binding 0.
c1ccc2nc(-c3nccs3)ccc2c1 was read as FN deposit inh 0, SIRT5 block -2, ERAP1 inh 3 and FGF22 binding 44*.
S=C(NCCc1ccccn1)Nc1ccc(Cl)cc1 was read as FN deposit inh 1, SIRT5 block 1, ERAP1 inh -1 and FGF22 binding 0.
CC1CCCC(C)N1C(=O)CSc1nc(N)cc(N)n1 (stereo not given) was read as FN deposit inh 4, ERAP1 inh -2 and FGF22 binding 0.
`CC(=O)c1ccc(NC(=S)Nc2ccc(Br)c(Cl)c2)cc1` gave PGC1a acetyl inh 9, ERAP1 inh -4 and FGF22 binding 1.4*.
`O=C(N[C@H]1CC[C@H](CCn2cc(C3(O)CCCC3)nn2)O[C@@H]1CO)c1ccccc1F` gave FN deposit inh -6, SIRT5 block 7, PGC1a acetyl inh 3, ERAP1 inh 0 and FGF22 binding 0.
Screening Cc1ccc(S(=O)(=O)N(C)C[C@H]2OCCCC[C@@H](C)Oc3ccc(NS(=O)(=O)c4ccc(Cl)cc4)cc3C(=O)N([C@H](C)CO)C[C@@H]2C)cc1 returned FN deposit inh 9, SIRT5 block 17*, PGC1a acetyl inh 11, ERAP1 inh -1 and FGF22 binding 0.
CCOC(=O)c1sc(NC(=O)CSc2ncccn2)nc1C was read as SIRT5 block 1, ERAP1 inh 0 and FGF22 binding 0.
Screening COc1ccc2nc(-c3ccccc3)[nH]c2c1 returned FN deposit inh 1 and PGC1a acetyl inh 4.
Screening O=C(NCc1cccnc1)c1ccc(-c2ccc(Cl)cc2)o1 returned SIRT5 block -9, ERAP1 inh 1 and FGF22 binding 0.
